Source: ChEMBL document CHEMBL4024711, “Design, synthesis and biological evaluation of novel nitric oxide-donating protoberberine derivatives as antitumor agents” (Eur J Med Chem, 2017)
Active and inactive are the calls of the source. The rule behind the calls is not given here.

Experiments:
[1] = tested on: HCT-116; assay: Cytotoxicity against human HCT116 cells after 72 hrs by MTT assay; format: functional, cell-based; conditions: HCT-116, 72 h
Procedure, shortened: (§1)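 MTT assay. Cells were plated and grown 24 h at 37 °C, 5% CO2, then exposed to compound in medium with 0.1% DMSO for 72 h. MTT (5 mg/mL in PBS) was added for 4 h and absorbance read at 490 nm. IC50 was taken from dose-response curves; at least three independent experiments.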

[2] = tested on: SMMC-7721; assay: Cytotoxicity against human SMMC7721 cells after 72 hrs by MTT assay; format: functional, cell-based; conditions: SMMC-7721, 72 h; procedure, shortened: as §1
[3] = tested on: HL-60; assay: Cytotoxicity against human HL60 cells after 72 hrs by MTT assay; format: functional, cell-based; conditions: HL-60, 72 h; procedure, shortened: as §1
[4] = tested on: L02; assay: Cytotoxicity against human LO2 cells after 72 hrs by MTT assay; format: cell-based; conditions: L02, 72 h; procedure, shortened: as §1
[5] = tested on: H22; assay: Antitumor activity against […] H22 cells xenografted in ICR mouse assessed as tumor growth inhibition at 30 mg/kg, iv administered once daily for 21 days measured post last dose relative to control; format: functional; conditions: 504 h, read-out: TGI
[6] = tested on: HepG2; assay: Cytotoxicity against human HepG2 cells after 72 hrs by MTT assay; format: functional, cell-based; conditions: HepG2, 72 h; procedure, shortened: as §1
[7] = tested on: Mus musculus; assay: Toxicity in ICR mouse xenografted with […] cells assessed as body weight at 30 mg/kg, iv administered once daily for 21 days measured post last dose (reference value: 26 +/- 0.6 g); format: organism-based; conditions: in vivo, 504 h
[8] = Induction of NO release assessed as nitrite formation in PBS at 100 uM up to 300 mins by Griess assay
Procedure, shortened: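 Compound at 100 μM was incubated at 37 °C in PBS, pH 7.4, containing 2% DMSO and 5.0 mM L-cysteine, in acellular or HepG2 cell lysates, and sampled over time. Samples were mixed with Griess reagent at 37 °C for 15 min and read at 540 nm. Nitrite was quantified against a sodium nitrite standard curve, in triplicate.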

SMILES	IC50 [1]	IC50 [2]	IC50 [3]	IC50 [4]	inhibition in vivo at 30 mg/kg [5]	IC50 [6]	Activity [7]	Activity [8]
COc1cc2c(cc1OC)-c1cc3ccc(OC)c(OC)c3c[n+]1CC2.[Cl-] [PALMATINE CHLORIDE]	> 100 µM	> 100 µM	> 100 µM	> 100 µM	41.6%	> 100 µM	25.5 g	–
COc1ccc2cc3[n+](cc2c1OCCCO[N+](=O)[O-])CCc1cc2c(cc1-3)OCO2	–	–	–	–	–	22 µM	–	–
COc1ccc2cc3[n+](cc2c1OC)CCc1cc2c(cc1-3)OCO2 [BERBERINE CHLORIDE]	40 µM	25.9 µM	27.4 µM	71.5 µM	–	49 µM	–	–
COc1ccc2cc3[n+](cc2c1OCCCCCO[N+](=O)[O-])CCc1cc2c(cc1-3)OCO2	–	–	–	–	–	12.4 µM	–	–
COc1ccc2cc3[n+](cc2c1OC(=O)CCCCCCCCCO[N+](=O)[O-])CCc1cc2c(cc1-3)OCO2	–	–	–	–	–	> 100 µM	–	–
COc1ccc2cc3[n+](cc2c1OC(=O)CCCCCCCO[N+](=O)[O-])CCc1cc2c(cc1-3)OCO2	–	–	–	–	–	> 100 µM	–	Active
